Screens deposited in PubChem BioAssay by several laboratories.
This is a sample that favours compounds with a hit; in the whole collection about 1.9% have one here.
Vif imaging: HIV Vif inhibition | HEK293T cells, Vif self-association by quenched fluorescence, imaging, 24 h | inhibition, % at 7.49 µM | 340,000 compounds, 0.35% hits; in the data active = inhibition above about 50%, passing the limit was not always enough
N-glyco inh: blocks N-linked glycosylation in D54 reporter cells. AID 588692. D54 ERlucT glycosylation luciferase reporter, 24 h; percent of 100 nM tunicamycin response. 360,000 compounds, 0.23% hits. reporter increase, % at 12.5 µM;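 active = mean luciferase reporter signal, scaled so untreated is 0 and the glycosylation-blocking control 100, at or above a set limit in every replicate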;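 note: luciferase carries N-glycosylation sites so blocking glycosylation raises the light; 0% = median of neutral control wells and 100% = median of 100 nM tunicamycin wells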
bovine MsrA act: bovine methionine sulfoxide reductase A activation; purified bovine MsrA, absorbance read-out; activation, % at 10.6 µM; AID 602163; 360,000 compounds, 0.3% hits; in the data active = activation above about 7.5%;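 note: 0% = vehicle and 100% = reference activator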
aDG glyco act: alpha-DG glycosylation activation; Pro5-aDG cells, alpha-DG glycosylation AlphaScreen (IIH6); 0% Pro5, 100% B10-LARGE cell signal; 360,000 compounds, 0.22% hits; AID 624168; activation, % at 10 µM;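 active = activation of at least 8% versus controls, or a plate z-score of at least 8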;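 note: Pro5 are CHO cells carrying HIG-tagged alpha-DG that lacks glycosylation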
UCH37 DUB inh: blocks the human deubiquitinase UCH37 | Q9Y5K5 | purified proteasome/UCH37, Ub-AMC cleavage fluorescence | inhibition, % (no concentration beside the values) | 330,000 compounds, 0.33% hits | AID 588478;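 active = mean inhibition over replicate wells above about 20%, limit read from the data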;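 note: 0% = compound-free wells with enzyme and 100% = wells lacking proteasome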
Target sequence (Q9Y5K5 whole entry, looked up): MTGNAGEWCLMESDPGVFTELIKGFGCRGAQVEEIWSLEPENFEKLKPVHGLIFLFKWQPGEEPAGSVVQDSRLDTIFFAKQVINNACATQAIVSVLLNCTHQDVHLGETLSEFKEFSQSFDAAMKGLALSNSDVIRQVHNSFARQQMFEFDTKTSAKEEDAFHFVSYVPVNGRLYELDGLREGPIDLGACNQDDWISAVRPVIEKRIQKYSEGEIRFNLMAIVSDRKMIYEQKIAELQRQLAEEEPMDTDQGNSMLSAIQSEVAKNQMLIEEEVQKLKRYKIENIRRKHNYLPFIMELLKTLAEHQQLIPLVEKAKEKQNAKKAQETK
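Material: human UCH37 enzyme supplied as purified proteasome complex / Amount: 0.15 nM proteasome as dispensed / Buffer or medium: pH 7.4 Tris-HCl (50 mM) with ovalbumin, ATP-MgCl2, DTT / Times: preincubation 30 min, reaction 25 min, room temperature / Technique: AMC fluorescence from Ub-AMC cleavage, excitation 355 nm, emission 460 nm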
MsrA inhibitor: bovine MsrA inhibition | inhibition, % at 15.5 µM | AID 651718 | purified bovine MsrA, absorbance read-out | 360,000 compounds, 0.75% hits; in the data active = inhibition above about 4.5%;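 note: 0% = vehicle wells with enzyme and 100% = reference inhibitor wells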
* hit, by the source's call.

For COc1ccccc1C(=O)NCC(=O)NN=Cc1ccncc1 the results were UCH37 DUB inh 30.1*.
Screening Cc1cc2cc(C#N)c(SCC(=O)Nc3nonc3C)nc2cc1C returned Vif imaging 78.9*, N-glyco inh 3.9, bovine MsrA act -11.8, aDG glyco act 0.0, UCH37 DUB inh -15.9 and MsrA inhibitor 1.4.
COc1ccc(/C=C2\SC(=S)N(CCC(=O)Nc3ccccc3C(=O)O)C2=O)cc1 was read as Vif imaging -1.7, N-glyco inh 0.2, bovine MsrA act -8.9, aDG glyco act 0.0, UCH37 DUB inh 7.9 and MsrA inhibitor 0.4.
COc1ccc(OCCN2CCC(C(=O)NC(c3ccccn3)c3ccccc3OC)CC2)cc1 (stereo unspecified) was read as Vif imaging 50.9*, N-glyco inh -0.9, bovine MsrA act 1.0, aDG glyco act -0.2 and MsrA inhibitor 0.2.
ON=Cc1ccc(OCc2ccccc2)c(Cl)c1 was read as UCH37 DUB inh 6.2.
For O=C(CC=NOCc1ccc([N+](=O)[O-])cc1)Nc1ccccc1 the results were UCH37 DUB inh 2.9.
Screening CCCC1(C2CCCC2)NC(=O)NC1=O (stereo unspecified) returned Vif imaging 96.8*, N-glyco inh -1.9, bovine MsrA act -2.5, aDG glyco act 0.0, UCH37 DUB inh -0.5 and MsrA inhibitor 1.7.
Cc1ccc(-n2nc3c(N4CCC(C(=O)NCCc5ccccc5C)CC4)nnc(C)c3c2C)cc1 was read as Vif imaging 53.6*, N-glyco inh -16.7, bovine MsrA act -4.5 and aDG glyco act 1.4.
`CN(C)C=Nc1nc2nccc(-c3cccnc3)n2n1` gave UCH37 DUB inh inactive.
Screening C=C[C@@]1(C)CC(=O)[C@]2(O)[C@@]3(C)[C@@H](O)CCC(C)(C)[C@@H]3[C@H](OC(C)=O)[C@H](O)[C@@]2(C)O1 returned Vif imaging 81.8*, N-glyco inh 1.3, bovine MsrA act -0.8, aDG glyco act -0.2, UCH37 DUB inh 0.6 and MsrA inhibitor -0.1.
For CC(CCCO)=NNc1ccc([N+](=O)[O-])cc1[N+](=O)[O-] the results were UCH37 DUB inh 11.2.
Screening CC(Cc1ccccc1)=NNC(=O)CNC(=O)c1cccc(Cl)c1 returned UCH37 DUB inh 3.1.
`NC(=O)CC(NC(=O)c1ccc(Br)cc1)c1ccc(N2CCCCCC2)c([N+](=O)[O-])c1` (stereo unspecified) gave Vif imaging 9.1, N-glyco inh 32.8*, bovine MsrA act -8.3, aDG glyco act -0.3, UCH37 DUB inh -1.6 and MsrA inhibitor 0.0.
`O=C(NN=Cc1ccccn1)c1ccc([N+](=O)[O-])cc1` gave UCH37 DUB inh 3.3.
Screening Cc1cc(C)cc(NC(=O)COC(=O)COc2ccc(N(C)S(=O)(=O)c3cccs3)cc2)c1 returned Vif imaging 50.1*, N-glyco inh 1.6, bovine MsrA act -2.2, aDG glyco act -0.1, UCH37 DUB inh -2.0 and MsrA inhibitor 1.0.
For COC(=O)c1ccc(NC(=S)NCCC2=CCCCC2)cc1 the results were Vif imaging -9.3, N-glyco inh -1.4, bovine MsrA act -7.2, aDG glyco act 0.3, UCH37 DUB inh 1.6 and MsrA inhibitor 0.5.
For COc1ccc(CC(=O)N(Cc2ccccc2)c2ccc(C)cc2)cc1OC the results were Vif imaging -5.5, N-glyco inh 31.4*, bovine MsrA act -4.4, aDG glyco act -0.3, UCH37 DUB inh 2.2 and MsrA inhibitor 0.2.
Screening Cc1cc(=O)[nH]c(N/N=C/c2cccs2)n1 returned Vif imaging -4.0, N-glyco inh 3.0, bovine MsrA act -3.1, aDG glyco act 0.0 and MsrA inhibitor 0.5.
For Cc1c(O)ccc(/C=N/Nc2ncccc2[N+](=O)[O-])c1O the results were Vif imaging -1.1, N-glyco inh -9.4, bovine MsrA act -0.4, aDG glyco act 5.8* and MsrA inhibitor 2.0.
NC(=O)c1c(NC(=O)C2COc3ccccc3O2)sc2c1CCN(Cc1ccccc1)C2 (stereo unspecified) was read as Vif imaging 109.7*, N-glyco inh 0.8, bovine MsrA act -2.5, aDG glyco act 0.0, UCH37 DUB inh -46.0 and MsrA inhibitor -0.6.
Screening COc1ccc(Nc2ccc(OC)cc2)cc1 returned Vif imaging 3.4, N-glyco inh -0.5, bovine MsrA act -12.5, aDG glyco act 0.1, UCH37 DUB inh 4.4 and MsrA inhibitor -2.4.
Screening COCCCNc1nc2nonc2nc1N1CCN(C2CCCC2)CC1 returned Vif imaging 9.2, N-glyco inh -1.5, bovine MsrA act -1.8, aDG glyco act 0.5, UCH37 DUB inh 6.7 and MsrA inhibitor 2.5.
For O=C1C2C3C=CC(C3)C2C(=O)N1N=Cc1ccc(-c2ccccc2[N+](=O)[O-])o1 (stereo unspecified) the results were UCH37 DUB inh 3.2.
For COCCNC(=O)/C(C#N)=C/c1ccc(C(=O)O)cc1 the results were Vif imaging -1.5, N-glyco inh 2.5, bovine MsrA act 0.4, aDG glyco act -0.3 and MsrA inhibitor -0.7.
COc1cc2c[n+](C)c3c4ccccc4ccc3c2cc1OC was read as Vif imaging -8.1, N-glyco inh 33.9*, bovine MsrA act -7.1, aDG glyco act -0.2 and MsrA inhibitor 1.0.
`CN1CCc2c(sc(NC(=O)c3cc(Cl)sc3Cl)c2C(N)=O)C1` gave Vif imaging 161.1*, N-glyco inh -0.2, bovine MsrA act -2.5, aDG glyco act 2.0, UCH37 DUB inh 7.3 and MsrA inhibitor 1.3.
`CCOc1cc(C=NNc2ccccc2Cl)ccc1OCC(=O)O` gave UCH37 DUB inh 7.0.
`CCN(CC)c1ccc2cc(C(N)=O)c(=NNC(=O)c3ccncc3)oc2c1` gave UCH37 DUB inh 21.7*.
O=C(O)c1ccc(/C=N/Nc2nc3ccccc3[nH]2)cc1 was read as Vif imaging -1.6, N-glyco inh -0.3, bovine MsrA act -3.8, aDG glyco act 0.0 and MsrA inhibitor 2.1.
COc1ccc(C(=O)C2CCCN(S(=O)(=O)c3ccc(C(C)=O)cc3)C2)c(C)c1 (stereo unspecified) was read as Vif imaging -11.0, N-glyco inh -0.6, bovine MsrA act 1.2, aDG glyco act 1.3, UCH37 DUB inh -0.4 and MsrA inhibitor 0.5.
Screening COC(=O)c1ccc2c(c1)C(=O)/C(=C/c1ccc(C)cc1)O2 returned Vif imaging -6.3, N-glyco inh 4.1, bovine MsrA act -2.7, aDG glyco act 0.0, UCH37 DUB inh -1.1 and MsrA inhibitor -0.1.
COc1ccc2c(c1OC)C(=O)OC2CC(=O)c1ccc(O)cc1 (stereo unspecified) was read as Vif imaging -1.9, N-glyco inh 1.7, bovine MsrA act -0.3, aDG glyco act 0.4, UCH37 DUB inh 1.6 and MsrA inhibitor 3.0.
`CN(C)CCCNc1c2c(nc3ccccc13)CCC2` gave Vif imaging -2.0, N-glyco inh 29.8*, bovine MsrA act -2.4, aDG glyco act -0.1, UCH37 DUB inh 2.8 and MsrA inhibitor 2.0.
Brc1ccc(Nc2ncnc3[nH]ncc23)cc1 was read as Vif imaging -7.0, N-glyco inh -3.6, bovine MsrA act -2.5, aDG glyco act 0.0, UCH37 DUB inh -0.7 and MsrA inhibitor -1.0.
